In ChEMBL document CHEMBL1152649, “Synthesis, cytotoxicity and human telomerase inhibition activities of a series of 1,2-heteroannelated anthraquinones and anthra[1,2-d]imidazole-6,11-dione homologues” (2009):

Legend:
Format in all cases: functional
LOX IMVI = test: Antiproliferative activity against human LOXIMVI cells assessed as cell growth at 10 uM; conditions: read-out: Activity
Summary of the method: (§1)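 NCI 60 cell line panel, single-dose screen (10^-5 M) run by the developmental therapeutics program protocol. Results are given as growth percent of treated cells relative to untreated control cells for each line.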

HCT-116 = test: Antiproliferative activity against human HCT116 cells assessed as cell growth at 10 uM; conditions: read-out: Activity; summary of the method: as §1
SN12C = test: Antiproliferative activity against human SN12C cells assessed as cell growth at 10 uM; conditions: read-out: Activity; summary of the method: as §1
SK-MEL-5 = test: Antiproliferative activity against human SK-MEL-5 cells assessed as cell growth at 10 uM; conditions: read-out: Activity; summary of the method: as §1
CAKI-1 = test: Antiproliferative activity against human Caki1 cells assessed as cell growth at 10 uM; conditions: read-out: Activity; summary of the method: as §1
[1] = Cytotoxicity against human H1299 cells at 100 uM after 48 hrs by MTT assay; conditions: NCI-H1299, 48 h
Summary of the method: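 H1299 non-small cell lung cancer cells were grown in RPMI 1640 with 10% FBS, penicillin and streptomycin at 37 °C under 5% CO2. About 2 × 10³ cells per well were seeded and left 24 h. Compounds were dissolved fresh in DMSO, diluted into complete medium and applied for 48 h. MTT was then added for 4 h at 37 °C, followed by lysis buffer (20% SDS, 50% DMF) for 16 h, and absorbance was read at 550 nm.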

ACHN = test: Antiproliferative activity against human ACHN cells assessed as cell growth at 10 uM; conditions: read-out: Activity; summary of the method: as §1
SR = test: Antiproliferative activity against human SR cells assessed as cell growth at 10 uM; conditions: read-out: Activity
Summary of the method: (§2)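 NCI 60 cell line panel, single dose (10^-5 M), run per the Developmental Therapeutics Program protocol (one dose mean graph). Each result is the growth percentage of treated cells relative to untreated control cells.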

A549 = test: Antiproliferative activity against human A549 cells assessed as cell growth at 10 uM; conditions: read-out: Activity; summary of the method: as §1
SF-268 = test: Antiproliferative activity against human SF268 cells assessed as cell growth at 10 uM; conditions: read-out: Activity; summary of the method: as §1
[2] = Antiproliferative activity against human RPMI8266 cells assessed as cell growth at 10 uM; conditions: read-out: Activity; summary of the method: as §1
NCI-H522 = test: Antiproliferative activity against human NCI-H522 cells assessed as cell growth at 10 uM; conditions: read-out: Activity; summary of the method: as §1
HL-60(TB) = test: Antiproliferative activity against human HL-60(TB) cells assessed as cell growth at 10 uM; conditions: read-out: Activity
Summary of the method: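 NCI Developmental Therapeutics Program 60-cell-line one-dose screen at 10^-5 M. Readout is growth percentage of treated cells relative to untreated control cells.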

T47D = test: Antiproliferative activity against human T47D cells assessed as cell growth at 10 uM; conditions: read-out: Activity; summary of the method: as §2
A498 = test: Antiproliferative activity against human A498 cells assessed as cell growth at 10 uM; conditions: read-out: Activity; summary of the method: as §1
Malme-3M = test: Antiproliferative activity against human MALME-3M cells assessed as cell growth at 10 uM; conditions: read-out: Activity; summary of the method: as §1
OVCAR-8 = test: Antiproliferative activity against human OVCAR8 cells assessed as cell growth at 10 uM; conditions: read-out: Activity; summary of the method: as §1
RXF 393 = test: Antiproliferative activity against human RXF393 cells assessed as cell growth at 10 uM; conditions: read-out: Activity; summary of the method: as §1
UACC-257 = test: Antiproliferative activity against human UACC257 cells assessed as cell growth at 10 uM; conditions: read-out: Activity; summary of the method: as §2

SMILES | growth at 10 µM (LOX IMVI) | growth at 10 µM (HCT-116) | growth at 10 µM (SN12C) | growth at 10 µM (SK-MEL-5) | growth at 10 µM (CAKI-1) | viability at 100 µM [1] | growth at 10 µM (ACHN) | growth at 10 µM (SR) | growth at 10 µM (A549) | growth at 10 µM (SF-268) | growth at 10 µM [2] | growth at 10 µM (NCI-H522) | growth at 10 µM (HL-60(TB)) | growth at 10 µM (T47D) | growth at 10 µM (A498) | growth at 10 µM (Malme-3M) | growth at 10 µM (OVCAR-8) | growth at 10 µM (RXF 393) | growth at 10 µM (UACC-257)
O=C1c2ccccc2C(=O)c2c1ccc1nc(-c3ccc(Br)cc3)[nH]c21 | 102% | 99.6% | 112% | 87.1% | 86.6% | 20% | 91.4% | 92.4% | 95% | 106% | 95.2% | 76.5% | 100% | 97.3% | 117% | 224% | 96.3% |  | 
Cc1ccc(-c2nc3ccc4c(c3[nH]2)C(=O)c2ccccc2C4=O)cc1 | 104% | 99.8% | 103% | 88% | 110% | 16% | 101% | 114% | 55.7% | 106% | 91.5% | 84.7% | 125% | 76% | 176% | 97.6% | 96.4% |  | 
CC1(C)Nc2ccc3c(c2N1)C(=O)c1ccccc1C3=O | 61.9% | 54.7% | 92% | 86.5% | 61.7% | 31% | 50.2% | 72.4% | 94.6% | 90.2% | 99.9% | 38.9% | 129% | 83% | 80.6% | 155% | 90.2% | 85.1% | 118%
O=C1c2ccccc2C(=O)c2c1ccc1nc(-c3ccc4c(c3)OCO4)[nH]c21 | 99.6% | 116% | 101% | 98.7% | 114% | 40% | 104% | 91.7% | 102% | 100% | 96.2% | 83.3% | 127% | 107% | 91.7% |  | 96.5% | 120% | 117%
O=C1c2ccccc2C(=O)c2c1ccc1nc(-c3ccccc3)[nH]c21 | 79.7% | 82.4% | 87.5% | 65.2% | 51.9% | 34% | 71.9% | 95.5% | 79% | 91.9% | 61.1% | 80.4% | 99% | 65.1% | 77% | 74.5% | 91% |  | 
